ChEMBL document CHEMBL1649441, “Potency and bactericidal activity of iclaprim against recent clinical gram-positive isolates” (2009)
Values after ≈ are worked out from the molar mass of the structure shown.

Columns and labels:
[1] = system: Streptococcus sp. 'group B'; experiment: Antibacterial activity against Beta-hemolytic Streptococcus group B assessed as inhibition of bacterial growth at 8 ug/ml by CLSI broth microdilution method; assay type: functional
Procedure, shortened: (§1)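 Clinical isolates from skin/soft tissue, bloodstream and respiratory specimens were tested by broth microdilution per CLSI M7-A7 and M100-S18, with quality controls. Values are the number of isolates inhibited at each concentration, or MIC / percent susceptible. Highest concentration tested was 8 µg/ml for iclaprim and trimethoprim-sulfamethoxazole, and 64 µg/ml for trimethoprim.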

Enterococcus faecalis [2] = experiment: Antibacterial activity against Enterococcus faecalis assessed as inhibition of bacterial growth at 0.06 ug/ml by CLSI broth microdilution method; assay type: functional; procedure, shortened: as §1
Enterococcus faecalis [3] = experiment: Antibacterial activity against Enterococcus faecalis assessed as inhibition of bacterial growth at 2 ug/ml by CLSI broth microdilution method; assay type: functional; procedure, shortened: as §1
Staphylococcus aureus [4] = experiment: Antibacterial activity against Methicillin-sensitive Staphylococcus aureus assessed as susceptible isolates by CLSI broth microdilution method; assay type: functional
Staphylococcus aureus [5] = experiment: Antibacterial activity against Methicillin-resistant Staphylococcus aureus assessed as susceptible isolates by CLSI broth microdilution method; assay type: functional
Enterococcus faecium [6] = experiment: Antibacterial activity against Enterococcus faecium assessed as inhibition of bacterial growth at […] by CLSI broth microdilution method; assay type: functional; note: tested at 0.25 µg/mL
Enterococcus faecium [7] = experiment: Antibacterial activity against Enterococcus faecium assessed as inhibition of bacterial growth at 2 ug/ml by CLSI broth microdilution method; assay type: functional
Enterococcus faecium [8] = experiment: Antibacterial activity against Enterococcus faecium assessed as inhibition of bacterial growth at 8 ug/ml by CLSI broth microdilution method; assay type: functional
Staphylococcus aureus [9] = experiment: Antibacterial activity against Methicillin-resistant Staphylococcus aureus by CLSI broth microdilution method; assay type: functional
Staphylococcus aureus [10] = experiment: Antibacterial activity against Methicillin-sensitive Staphylococcus aureus assessed as inhibition of bacterial growth at 0.03 ug/ml by CLSI broth microdilution method; assay type: functional; design: Activity: scale not given: the % may be the effect or the level left
Procedure, shortened: (§2)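 Recent clinical isolates from skin/soft tissue, bloodstream and respiratory specimens. Tested by broth microdilution per CLSI M7-A7 and M100-S18, with the appropriate quality controls. The thymidine content of the test medium was assessed to rule out artifactual inhibition.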

Staphylococcus aureus [11] = experiment: Antibacterial activity against Methicillin-sensitive Staphylococcus aureus assessed as inhibition of bacterial growth at 0.06 ug/ml by CLSI broth microdilution method; assay type: functional; design: Activity: scale not given: the % may be the effect or the level left
Staphylococcus aureus [12] = experiment: Antibacterial activity against Methicillin-sensitive Staphylococcus aureus assessed as inhibition of bacterial growth at 1 ug/ml by CLSI broth microdilution method; assay type: functional
Staphylococcus aureus [13] = experiment: Antibacterial activity against Methicillin-sensitive Staphylococcus aureus assessed as inhibition of bacterial growth at 2 ug/ml by CLSI broth microdilution method; assay type: functional
Staphylococcus aureus [14] = experiment: Antibacterial activity against Methicillin-sensitive Staphylococcus aureus assessed as inhibition of bacterial growth at 8 ug/ml by CLSI broth microdilution method; assay type: functional; procedure, shortened: as §2
Staphylococcus aureus [15] = experiment: (§3) Antibacterial activity against Methicillin-resistant Staphylococcus aureus assessed as inhibition of bacterial growth at […] by CLSI broth microdilution method; assay type: functional
Staphylococcus aureus [16] = experiment: as §3; assay type: functional; remark: listed apart in the source
Staphylococcus aureus [17] = experiment: Antibacterial activity against Methicillin-resistant Staphylococcus aureus assessed as inhibition of bacterial growth at 4 ug/ml by CLSI broth microdilution method; assay type: functional; procedure, shortened: as §2
Staphylococcus aureus [18] = experiment: Antibacterial activity against Methicillin-resistant Staphylococcus aureus assessed as inhibition of bacterial growth at 8 ug/ml by CLSI broth microdilution method; assay type: functional; procedure, shortened: as §2
[19] = system: Streptococcus sp. 'group A'; experiment: Antibacterial activity against Beta-hemolytic Streptococcus group A assessed as inhibition of bacterial growth at […] by CLSI broth microdilution method; assay type: functional; note: tested at 0.25 µg/mL
[20] = system: Streptococcus sp. 'group B'; experiment: Antibacterial activity against Beta-hemolytic Streptococcus group B assessed as inhibition of bacterial growth at […] by CLSI broth microdilution method; assay type: functional; note: tested at 0.25 µg/mL
[21] = system: Streptococcus sp. 'group B'; experiment: microbe, parasite or virus in culture; settings: read-out: INH
[22] = system: Streptococcus sp. 'group B'; experiment: microbe, parasite or virus in culture; settings: read-out: INH; remark: listed apart in the source
[23] = system: Streptococcus sp. 'group B'; experiment: microbe, parasite or virus in culture; settings: read-out: INH; remark: listed apart in the source
Enterococcus faecalis [24] = experiment: microbe, parasite or virus in culture; settings: read-out: INH
Enterococcus faecalis [25] = experiment: microbe, parasite or virus in culture; settings: read-out: INH; remark: listed apart in the source
Enterococcus faecalis [26] = experiment: microbe, parasite or virus in culture; settings: read-out: INH; remark: listed apart in the source
Enterococcus faecium [27] = experiment: microbe, parasite or virus in culture; settings: read-out: INH
Staphylococcus aureus [28] = experiment: microbe, parasite or virus in culture; settings: read-out: INH
Staphylococcus aureus [29] = experiment: microbe, parasite or virus in culture; settings: read-out: INH; remark: listed apart in the source
Staphylococcus aureus [30] = experiment: microbe, parasite or virus in culture; settings: read-out: INH; remark: listed apart in the source
Staphylococcus aureus [31] = experiment: microbe, parasite or virus in culture; settings: read-out: INH; remark: listed apart in the source
[32] = system: Streptococcus sp. 'group A'; experiment: microbe, parasite or virus in culture; settings: read-out: INH
[33] = system: Streptococcus sp. 'group A'; experiment: microbe, parasite or virus in culture; settings: read-out: INH; remark: listed apart in the source
Enterococcus faecalis [34] = experiment: Antibacterial activity against Enterococcus faecalis assessed as inhibition of bacterial growth at <= 0.008 ug/ml by CLSI broth microdilution method; assay type: functional; procedure, shortened: as §1
Enterococcus faecium [35] = experiment: Antibacterial activity against Enterococcus faecium assessed as inhibition of bacterial growth at 0.015 ug/ml by CLSI broth microdilution method; assay type: functional; procedure, shortened: as §1
Staphylococcus aureus [36] = experiment: Antibacterial activity against Methicillin-sensitive Staphylococcus aureus assessed as inhibition of bacterial growth at 0.015 ug/ml by CLSI broth microdilution method; assay type: functional
Staphylococcus aureus [37] = experiment: Antibacterial activity against Methicillin-resistant Staphylococcus aureus assessed as inhibition of bacterial growth at <= 0.008 ug/ml by CLSI broth microdilution method; assay type: functional; procedure, shortened: as §2
Staphylococcus aureus [38] = experiment: Antibacterial activity against Methicillin-resistant Staphylococcus aureus assessed as inhibition of bacterial growth at 0.015 ug/ml by CLSI broth microdilution method; assay type: functional; procedure, shortened: as §2
Staphylococcus aureus [39] = experiment: Antibacterial activity against Methicillin-resistant Staphylococcus aureus assessed as inhibition of bacterial growth at 0.03 ug/ml by CLSI broth microdilution method; assay type: functional; procedure, shortened: as §2
[40] = system: Streptococcus sp. 'group A'; experiment: Antibacterial activity against Beta-hemolytic Streptococcus group A assessed as inhibition of bacterial growth at <= 0.008 ug/ml by CLSI broth microdilution method; assay type: functional; procedure, shortened: as §1
[41] = system: Streptococcus sp. 'group A'; experiment: Antibacterial activity against Beta-hemolytic Streptococcus group A assessed as inhibition of bacterial growth at 0.015 ug/ml by CLSI broth microdilution method; assay type: functional; procedure, shortened: as §1
[42] = system: Streptococcus sp. 'group B'; experiment: Antibacterial activity against Beta-hemolytic Streptococcus group B assessed as inhibition of bacterial growth at <= 0.008 ug/ml by CLSI broth microdilution method; assay type: functional; procedure, shortened: as §1
[43] = system: Streptococcus sp. 'group B'; experiment: Antibacterial activity against Beta-hemolytic Streptococcus group B assessed as inhibition of bacterial growth at 0.015 ug/ml by CLSI broth microdilution method; assay type: functional; procedure, shortened: as §1

Row | Structure (SMILES) | inhibition at 8 µg/mL [1] | inhibition at 0.06 µg/mL (Enterococcus faecalis [2]) | inhibition at 2 µg/mL (Enterococcus faecalis [3]) | inhibition at […] (Enterococcus faecium [6]) | inhibition at 2 µg/mL (Enterococcus faecium [7]) | inhibition at 8 µg/mL (Enterococcus faecium [8]) | MIC50 (Staphylococcus aureus [9]) | MIC90 (Staphylococcus aureus [9]) | inhibition at 1 µg/mL (Staphylococcus aureus [12]) | inhibition at 2 µg/mL (Staphylococcus aureus [13]) | inhibition at 8 µg/mL (Staphylococcus aureus [14]) | inhibition at […] (Staphylococcus aureus [15]) | inhibition at […] (Staphylococcus aureus [16]) | inhibition at 4 µg/mL (Staphylococcus aureus [17]) | inhibition at 8 µg/mL (Staphylococcus aureus [18]) | inhibition at […] [19] | inhibition at […] [20] | further results
1 | COc1cc(Cc2cnc(N)nc2N)cc(OC)c1OC [TRIMETHOPRIM] | 100% | 4.2% | 67.7% | 37.3% | 38.3% | 41.6% | 1 µg/mL (≈ 3.44 µM) | 2 µg/mL (≈ 6.89 µM) | 90.2% | 97.8% | 98.7% | 0.2% | 5.7% | 92.5% | 92.9% | 84.6% | 0.5% | Activity (Staphylococcus aureus [4]): 98.7%; Activity (Staphylococcus aureus [5]): 92.9%; Activity (Staphylococcus aureus [10]): 0%; Activity (Staphylococcus aureus [11]): 0.1%; inhibition at 16 µg/mL [21]: 100%; inhibition at 32 µg/mL [22]: 100%; inhibition at 64 µg/mL [23]: 100%; inhibition at 16 µg/mL (Enterococcus faecalis [24]): 70.6%; inhibition at 32 µg/mL (Enterococcus faecalis [25]): 71%; inhibition at 64 µg/mL (Enterococcus faecalis [26]): 72.9%; inhibition at 16 µg/mL (Enterococcus faecium [27]): 47.2%; inhibition at 16 µg/mL (Staphylococcus aureus [28]): 98.7%; inhibition at 64 µg/mL (Staphylococcus aureus [29]): 98.7%; inhibition at 16 µg/mL (Staphylococcus aureus [30]): 93.6%; inhibition at 64 µg/mL (Staphylococcus aureus [31]): 94.6%; inhibition at 32 µg/mL [32]: 100%; inhibition at 64 µg/mL [33]: 100%
2 | COc1cc(Cc2cnc(N)nc2N)c2c(c1OC)OC(C1CC1)C=C2 (stereo not drawn) | 100% | 67.1% | 71.9% | 38.3% | 58.1% | 75.6% | 0.06 µg/mL (≈ 0.169 µM) | 0.12 µg/mL (≈ 0.339 µM) | 98.7% | 98.7% | 100% | 91.1% | 92.3% | 97.9% | 100% | 100% | 91.2% | inhibition (INH) (Enterococcus faecalis [34]): 25.5%; inhibition at 0.015 µg/mL (Enterococcus faecium [35]): 36.3%; inhibition at 0.015 µg/mL (Staphylococcus aureus [36]): 0.3%; inhibition at 0.03 µg/mL (Staphylococcus aureus [10]; Staphylococcus aureus): 6.1%; inhibition at 0.06 µg/mL (Staphylococcus aureus [11]; Staphylococcus aureus): 58.8%; inhibition (INH) (Staphylococcus aureus [37]): 0.1%; inhibition at 0.015 µg/mL (Staphylococcus aureus [38]): 0.4%; inhibition at 0.03 µg/mL (Staphylococcus aureus [39]): 12.8%; inhibition (INH) [40]: 30.5%; inhibition at 0.015 µg/mL [41]: 77.6%; inhibition (INH) [42]: 0%; inhibition at 0.015 µg/mL [43]: 0.5%
